{"source": "ChEMBL document CHEMBL5532688", "about": "“Carltonine-derived compounds for targeted butyrylcholinesterase inhibition” (RSC Med Chem, 2024)", "note": "Active and inactive are the calls of the source. The rule behind the calls is not given here."}
{"target": "T1, Acetylcholinesterase (Homo sapiens, UniProt P22303)", "T1 sequence (P22303 whole entry)": "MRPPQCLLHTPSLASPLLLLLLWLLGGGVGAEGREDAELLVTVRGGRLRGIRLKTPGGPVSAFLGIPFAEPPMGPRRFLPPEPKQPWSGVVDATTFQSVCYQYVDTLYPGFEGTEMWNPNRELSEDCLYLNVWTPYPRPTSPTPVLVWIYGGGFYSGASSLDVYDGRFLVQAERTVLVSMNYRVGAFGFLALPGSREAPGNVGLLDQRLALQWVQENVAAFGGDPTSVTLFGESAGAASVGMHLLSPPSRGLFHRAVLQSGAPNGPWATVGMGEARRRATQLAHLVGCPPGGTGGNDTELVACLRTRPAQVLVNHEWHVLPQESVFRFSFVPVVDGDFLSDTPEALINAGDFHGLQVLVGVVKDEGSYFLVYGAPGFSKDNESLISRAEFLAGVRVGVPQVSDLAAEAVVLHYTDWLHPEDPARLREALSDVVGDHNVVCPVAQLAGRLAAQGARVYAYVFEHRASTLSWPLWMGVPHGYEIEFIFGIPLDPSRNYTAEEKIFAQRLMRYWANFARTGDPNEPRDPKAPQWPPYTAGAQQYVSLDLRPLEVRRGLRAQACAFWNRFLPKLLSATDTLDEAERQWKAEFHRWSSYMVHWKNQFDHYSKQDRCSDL", "experiment": "Inhibition of human AChE using acetylthiocholine iodide as substrate at 10 uM incubated for 1 mins by spectrophotometric Ellman's method", "details": "not given", "procedure,_shortened": "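Recombinant human AChE, modified Ellman assay; compound in DMSO (single 10 μM screen) preincubated 5 min with enzyme and 5 mM DTNB in pH 7.4 phosphate buffer. […] Triplicate.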"}
{"smiles": "C=CCN(Cc1ccccc1)Cc1cccc(OCc2ccccc2)c1", "inhibition": "inactive"}
{"smiles": "C=CCN(CCCc1ccccc1)Cc1cccc(OCc2ccccc2)c1", "inhibition": "inactive"}
{"smiles": "COc1ccccc1CCNCc1ccc(OCc2ccccc2)cc1", "inhibition": "inactive"}
{"smiles": "CCN(Cc1ccccc1)Cc1cccc(OCc2ccccc2)c1", "inhibition": "inactive"}
{"smiles": "COc1ccc(CCNCc2ccc(OCc3ccccc3)cc2)cc1", "inhibition": "inactive"}
{"smiles": "c1ccc(CNCc2ccc(OCc3ccccc3)cc2)cc1", "inhibition": "inactive"}
{"smiles": "c1ccc(CCCNCc2ccc(OCc3ccccc3)cc2)cc1", "inhibition": "inactive"}
{"smiles": "c1ccc(COc2ccc(CNCCc3ccccn3)cc2)cc1", "inhibition": "inactive"}
{"smiles": "CCCN(CCCc1ccccc1)Cc1cccc(OCc2ccccc2)c1", "inhibition": "inactive"}
{"smiles": "CCN(CCCc1ccccc1)Cc1cccc(OCc2ccccc2)c1", "inhibition": "inactive"}
{"smiles": "CC(CNCc1cccc(OCc2ccccc2)c1)c1ccccc1", "note": "(stereo not given)", "inhibition": "inactive"}
{"smiles": "c1ccc(CCNCc2ccc(OCc3ccccc3)cc2)cc1", "inhibition": "inactive"}
{"smiles": "CCN(Cc1ccccc1)Cc1ccc(OCc2ccccc2)cc1", "inhibition": "inactive"}
{"smiles": "COc1cccc(CCNCc2cccc(OCc3ccccc3)c2)c1", "inhibition": "inactive"}
{"smiles": "C=CCN(CCc1ccc(O)cc1)Cc1cccc(OCc2ccccc2)c1", "inhibition": "inactive"}
{"smiles": "Clc1ccc(CCNCc2ccc(OCc3ccccc3)cc2)cc1", "inhibition": "inactive"}
{"smiles": "c1ccc(CNCc2cccc(OCc3ccccc3)c2)cc1", "inhibition": "inactive"}
{"smiles": "Oc1ccc(CCNCc2ccc(OCc3ccccc3)cc2)cc1", "inhibition": "inactive"}
{"smiles": "C=CCOc1ccc(CCN(CC=C)Cc2cccc(OCc3ccccc3)c2)cc1", "inhibition": "inactive"}
{"smiles": "C=CCOc1ccc(CCNCc2cccc(OCc3ccccc3)c2)cc1", "inhibition": "inactive"}
{"smiles": "C=CCN(CCc1ccccc1)Cc1cccc(OCc2ccccc2)c1", "inhibition": "inactive"}
{"smiles": "Oc1ccc(CCNCc2cccc(OCc3ccccc3)c2)cc1", "inhibition": "inactive"}
{"smiles": "COc1cccc(CCNCc2ccc(OCc3ccccc3)cc2)c1", "inhibition": "inactive"}
{"smiles": "CCN(CCc1ccccc1)Cc1cccc(OCc2ccccc2)c1", "inhibition": "inactive"}
{"smiles": "CCCN(Cc1ccccc1)Cc1ccc(OCc2ccccc2)cc1", "inhibition": "inactive"}
{"smiles": "COc1ccc(CCNCc2cccc(OCc3ccccc3)c2)cc1", "inhibition": "inactive"}
{"smiles": "c1ccc(COc2ccc(CNCc3ccccn3)cc2)cc1", "inhibition": "inactive"}
{"smiles": "CCN(Cc1ccc(OCc2ccccc2)cc1)C(C)CCc1ccccc1", "note": "(stereo not given)", "inhibition": "inactive"}
{"smiles": "CCCN(CCc1ccccc1)Cc1cccc(OCc2ccccc2)c1", "inhibition": "inactive"}
{"smiles": "CCCN(Cc1ccc(OCc2ccccc2)cc1)C(C)CCc1ccccc1", "note": "(stereo not given)", "inhibition": "inactive"}
{"smiles": "COc1ccccc1CCNCc1cccc(OCc2ccccc2)c1", "inhibition": "inactive"}
{"smiles": "CCCN(CCCc1ccccc1)Cc1ccc(OCc2ccccc2)cc1", "inhibition": "inactive"}
{"smiles": "c1ccc(CCCCNCc2ccc(OCc3ccccc3)cc2)cc1", "inhibition": "inactive"}
{"smiles": "c1ccc(CCNCc2cccc(OCc3ccccc3)c2)cc1", "inhibition": "inactive"}
{"smiles": "CCCOc1ccc(CCN(CCC)Cc2ccc(OCc3ccccc3)cc2)cc1", "inhibition": "inactive"}
{"smiles": "Clc1cccc(NCc2cccc(OCc3ccccc3)c2)c1", "inhibition": "inactive"}
{"smiles": "CC(CCc1ccccc1)NCc1ccc(OCc2ccccc2)cc1", "note": "(stereo not given)", "inhibition": "inactive"}
{"smiles": "CCCN(CCc1ccc(O)cc1)Cc1ccc(OCc2ccccc2)cc1", "inhibition": "inactive"}
{"smiles": "CC(CNCc1ccc(OCc2ccccc2)cc1)c1ccccc1", "note": "(stereo not given)", "inhibition": "inactive"}
{"smiles": "c1ccc(CCCNCc2cccc(OCc3ccccc3)c2)cc1", "inhibition": "inactive"}
{"smiles": "COc1ccc(CNCc2cccc(OCc3ccccc3)c2)cc1OC", "inhibition": "inactive"}
{"target": "T2, Cholinesterase (Homo sapiens, UniProt P06276)", "T2 sequence (P06276 whole entry)": "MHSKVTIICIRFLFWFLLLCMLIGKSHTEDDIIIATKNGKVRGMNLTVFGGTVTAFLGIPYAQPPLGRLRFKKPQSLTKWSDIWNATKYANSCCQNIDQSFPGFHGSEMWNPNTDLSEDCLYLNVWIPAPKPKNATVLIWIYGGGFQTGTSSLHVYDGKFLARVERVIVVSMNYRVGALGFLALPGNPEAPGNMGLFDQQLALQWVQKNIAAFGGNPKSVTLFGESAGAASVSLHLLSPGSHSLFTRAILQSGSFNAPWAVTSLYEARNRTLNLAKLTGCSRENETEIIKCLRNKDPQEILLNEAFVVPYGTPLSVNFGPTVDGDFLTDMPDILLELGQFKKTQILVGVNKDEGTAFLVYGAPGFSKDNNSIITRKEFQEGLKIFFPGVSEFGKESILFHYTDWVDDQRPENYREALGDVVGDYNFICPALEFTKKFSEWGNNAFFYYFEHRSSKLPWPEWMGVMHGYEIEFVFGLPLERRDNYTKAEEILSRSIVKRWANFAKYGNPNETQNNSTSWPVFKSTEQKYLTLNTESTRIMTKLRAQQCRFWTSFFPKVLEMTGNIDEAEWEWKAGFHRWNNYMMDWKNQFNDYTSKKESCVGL", "experiment": "Reversible binding affinity to human BChE using butyrylthiocholine iodide as substrate assessed as reduction in Vmax at 0.445 to 1.400 micromol/L preincubated for 5 min followed by substrate addition and measured after 1 mins by Lineweaver-Burk plot analysis", "details": "dose 0.445-1.4 µmol/L, time 6.0 min", "procedure,_shortened": "(§1)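 Recombinant human BChE at final activity 0.002 U/μL in phosphate buffer. […] Km, Vmax, Ki and Ki' came from nonlinear regression of velocity curves. Lineweaver–Burk plots were drawn by linear regression.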"}
{"smiles": "CCCN(CCc1ccc(O)cc1)Cc1ccc(OCc2ccccc2)cc1", "Activity": "Active"}
{"target": "T2, Cholinesterase", "experiment": "Reversible binding affinity to human BChE using butyrylthiocholine iodide as substrate assessed as reduction in Km at 0.445 to 1.400 micromol/L preincubated for 5 min followed by substrate addition and measured after 1 mins by Lineweaver-Burk plot analysis", "details": "dose 0.445-1.4 µmol/L, time 6.0 min", "procedure,_shortened": "as §1"}
{"smiles": "CCCN(CCc1ccc(O)cc1)Cc1ccc(OCc2ccccc2)cc1", "Activity": "Active"}
{"target": "T1, Acetylcholinesterase", "experiment": "Inhibition of human AChE using acetylthiocholine iodide as substrate incubated for 1 mins by spectrophotometric Ellman's method", "details": "not given", "procedure,_shortened": "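Modified Ellman assay on recombinant human AChE (acetylthiocholine) or human BChE (butyrylthiocholine). Enzyme, 5 mM DTNB and DMSO compound dilutions at several concentrations preincubated 5 min in pH 7.4 phosphate buffer. Reaction started with 10 mM substrate, ΔA read at 412 nm for 1 min. IC50 is the mean ± SEM of three independent runs, each in triplicate.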", "units": {"IC50": "µM"}}
{"smiles": "CN(CCc1ccc(O)cc1)Cc1cc2c(cc1-c1cccc3c1N(C)CC3)OCO2", "IC50": "> 100"}
{"target": "T2, Cholinesterase", "experiment": "Inhibition of human BChE using butyrylthiocholine iodide as substrate incubated for 1 mins by spectrophotometric Ellman's method", "details": "not given", "units": {"IC50": "µM"}}
{"smiles": "C=CCOc1ccc(CCN(CC=C)Cc2ccc(OCc3ccccc3)c(OC)c2)cc1", "IC50": "> 10"}
